Test [1] addresses T1, Adrenergic receptor alpha-1 (Rattus norvegicus, UniProt P15823+P23944+P43140).
T1 sequence (P15823 whole entry): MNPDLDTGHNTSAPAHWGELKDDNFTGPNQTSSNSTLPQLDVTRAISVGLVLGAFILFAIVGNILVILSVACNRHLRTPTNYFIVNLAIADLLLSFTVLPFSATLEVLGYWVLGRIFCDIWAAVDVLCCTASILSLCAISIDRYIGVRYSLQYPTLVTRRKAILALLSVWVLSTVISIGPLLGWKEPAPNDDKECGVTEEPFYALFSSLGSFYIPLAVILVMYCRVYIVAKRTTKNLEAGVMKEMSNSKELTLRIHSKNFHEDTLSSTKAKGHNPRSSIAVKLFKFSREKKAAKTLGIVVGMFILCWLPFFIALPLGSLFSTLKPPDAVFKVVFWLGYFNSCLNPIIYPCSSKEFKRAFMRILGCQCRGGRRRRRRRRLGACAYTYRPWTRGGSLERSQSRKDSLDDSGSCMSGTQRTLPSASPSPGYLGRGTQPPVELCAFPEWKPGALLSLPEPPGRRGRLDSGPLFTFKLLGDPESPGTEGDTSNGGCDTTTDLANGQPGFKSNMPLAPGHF
T1 sequence (P23944 whole entry): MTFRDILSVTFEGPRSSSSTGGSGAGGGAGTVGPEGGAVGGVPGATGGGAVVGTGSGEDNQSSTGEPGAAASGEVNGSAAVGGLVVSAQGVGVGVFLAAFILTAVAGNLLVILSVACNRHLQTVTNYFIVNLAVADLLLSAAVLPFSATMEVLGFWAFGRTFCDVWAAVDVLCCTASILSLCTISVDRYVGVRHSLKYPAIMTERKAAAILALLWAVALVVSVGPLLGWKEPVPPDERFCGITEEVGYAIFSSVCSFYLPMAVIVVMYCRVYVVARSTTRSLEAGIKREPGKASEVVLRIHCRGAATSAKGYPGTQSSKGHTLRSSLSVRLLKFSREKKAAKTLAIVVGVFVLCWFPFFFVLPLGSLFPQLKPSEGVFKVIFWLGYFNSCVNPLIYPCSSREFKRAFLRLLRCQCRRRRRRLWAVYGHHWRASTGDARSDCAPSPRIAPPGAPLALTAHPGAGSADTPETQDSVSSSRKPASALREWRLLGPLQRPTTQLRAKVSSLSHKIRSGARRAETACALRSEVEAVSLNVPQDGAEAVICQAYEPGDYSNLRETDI
T1 sequence (P43140 whole entry): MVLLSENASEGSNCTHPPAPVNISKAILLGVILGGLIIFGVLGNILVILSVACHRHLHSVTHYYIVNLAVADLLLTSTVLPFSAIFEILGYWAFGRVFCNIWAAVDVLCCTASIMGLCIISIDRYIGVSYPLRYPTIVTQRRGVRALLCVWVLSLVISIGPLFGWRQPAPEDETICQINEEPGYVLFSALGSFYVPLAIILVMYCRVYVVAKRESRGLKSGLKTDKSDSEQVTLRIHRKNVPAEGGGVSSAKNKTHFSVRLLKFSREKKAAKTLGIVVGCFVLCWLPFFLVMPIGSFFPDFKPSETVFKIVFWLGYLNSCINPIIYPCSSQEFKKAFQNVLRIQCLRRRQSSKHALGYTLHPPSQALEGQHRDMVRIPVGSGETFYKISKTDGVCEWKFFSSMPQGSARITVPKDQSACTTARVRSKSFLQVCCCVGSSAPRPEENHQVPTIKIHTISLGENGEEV
Put plainly: Binding affinity to alpha-1 adrenergic receptor determined by measurement of [3H]prazosin displacement from rat cortical membrane. In a few lines:
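Male Sprague-Dawley rat (150-200 g) cerebral cortex membranes, washed in 50 mM Tris-HCl/0.5 mM EDTA pH 7.4. 250 µg membrane protein incubated with 0.5 nM [3H]prazosin for 30 min at 25 °C in a 0.5 mL volume. Nonspecific binding defined by 10 µM phentolamine. IC50 estimated graphically; Ki calculated by Cheng-Prusoff.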

The species entered for a further test is Cavia porcellus. Put plainly: In vitro reversal of inhibitory effect of UK - 14304 on the contractile response of guinea pig ileum to field stimulation. In kind it is functional, organism-based. Particulars: read-out: pA2 (converted). In a few lines: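 Ileum from female Dunkin-Hartley guinea pigs (250-300 g) held in Tyrode solution at 37 °C, gassed with O2, under 1 g tension. Field stimulation at 0.1 Hz (1-ms pulses, supramaximal voltage), with isometric contractions recorded. Cumulative UK-14304 curves were run, the second taken as control. Antagonist was then applied for 40 min before repeat agonist curves.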

Test [2] has as its target T2, Adrenergic receptor alpha-2 (Rattus norvegicus) (UniProt P22086+P19328+P22909).
Test [3] deals with T3, Adrenergic receptor alpha-2 (Rattus norvegicus, UniProt P22086+P19328+P22909).
T3 sequence (P22086 whole entry): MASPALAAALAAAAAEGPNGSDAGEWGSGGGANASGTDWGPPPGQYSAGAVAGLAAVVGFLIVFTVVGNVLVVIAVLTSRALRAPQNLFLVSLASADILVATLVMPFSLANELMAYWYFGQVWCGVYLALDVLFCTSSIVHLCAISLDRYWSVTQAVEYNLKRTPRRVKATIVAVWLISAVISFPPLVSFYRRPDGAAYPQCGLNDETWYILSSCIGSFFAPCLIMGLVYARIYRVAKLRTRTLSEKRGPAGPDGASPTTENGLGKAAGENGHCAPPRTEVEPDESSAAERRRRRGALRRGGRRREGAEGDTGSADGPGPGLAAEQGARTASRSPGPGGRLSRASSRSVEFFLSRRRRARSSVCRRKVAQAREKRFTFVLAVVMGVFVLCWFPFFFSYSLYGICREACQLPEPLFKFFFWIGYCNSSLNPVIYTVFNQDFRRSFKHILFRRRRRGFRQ
T3 sequence (P19328 whole entry): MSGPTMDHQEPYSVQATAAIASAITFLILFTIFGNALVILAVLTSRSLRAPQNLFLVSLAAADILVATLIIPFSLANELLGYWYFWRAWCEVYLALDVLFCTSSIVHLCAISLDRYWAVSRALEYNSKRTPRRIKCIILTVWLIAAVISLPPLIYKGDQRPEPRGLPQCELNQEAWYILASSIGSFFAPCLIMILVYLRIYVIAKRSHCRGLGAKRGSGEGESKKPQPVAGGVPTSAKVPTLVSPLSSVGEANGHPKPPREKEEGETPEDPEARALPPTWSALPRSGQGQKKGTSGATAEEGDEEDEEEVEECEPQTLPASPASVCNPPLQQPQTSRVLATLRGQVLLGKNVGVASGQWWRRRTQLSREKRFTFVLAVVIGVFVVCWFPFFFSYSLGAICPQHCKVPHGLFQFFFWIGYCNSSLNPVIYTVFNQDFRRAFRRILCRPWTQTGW
T3 sequence (P22909 whole entry): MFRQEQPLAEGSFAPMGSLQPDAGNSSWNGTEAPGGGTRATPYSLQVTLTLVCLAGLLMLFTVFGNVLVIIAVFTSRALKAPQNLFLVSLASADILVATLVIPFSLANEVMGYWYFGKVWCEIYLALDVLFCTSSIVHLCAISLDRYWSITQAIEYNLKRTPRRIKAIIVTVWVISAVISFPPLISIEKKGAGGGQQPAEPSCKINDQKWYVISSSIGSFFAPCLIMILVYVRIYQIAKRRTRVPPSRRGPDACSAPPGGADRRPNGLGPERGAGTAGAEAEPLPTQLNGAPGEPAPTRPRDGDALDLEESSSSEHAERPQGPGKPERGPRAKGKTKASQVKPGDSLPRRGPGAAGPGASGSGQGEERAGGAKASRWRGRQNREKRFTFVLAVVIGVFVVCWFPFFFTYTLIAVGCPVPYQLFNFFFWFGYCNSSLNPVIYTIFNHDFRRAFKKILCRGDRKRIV
Put plainly: Binding affinity to alpha-2 adrenergic receptor determined by measurement of [3H]yohimbine displacement from rat cortical membrane.

Test [4] deals with T2, Adrenergic receptor alpha-2 (Rattus norvegicus). This is another data set of the same source.

These results are taken from ChEMBL document CHEMBL1125249, “Structure-affinity relationships of 12-sulfonyl derivatives of 5,8,8a,9,10,11,12,12a,13,13a-decahydro-6H-isoquino[2,1-g][1 ,6] naphthyridines at alpha-adrenoceptors” (J Med Chem, 1991).

In the case of `CCCS(=O)(=O)N1CCC[C@@H]2CN3CCc4ccccc4[C@@H]3C[C@@H]21`, the “Log Ki” value in test [1] was -5.29; in test [3] it was -8.73. Moreover, in the test filed under Cavia porcellus, the Kb was 0.398 nM. Moreover, the ID50 was 0.019 mg/kg in test [2] and 1.4 mg/kg in test [4].

For the molecule `CS(=O)(=O)N1CCC[C@@H]2CN3CCc4cc5c(cc4[C@@H]3C[C@@H]21)OCO5`, the “Log Ki” value was -5.14 in test [1] and -9.18 in test [3]. The Kb in the test filed under Cavia porcellus is 1 nM. In addition, the values for the ID50 in test [2] and in test [4] were 0.06 mg/kg and 0.76 mg/kg, respectively.

Take `COc1ccc(S(=O)(=O)N2CCC[C@@H]3CN4CCc5ccccc5[C@@H]4C[C@@H]32)cc1`: the entries for the “Log Ki” value in test [1] and in test [3] were -5.31 and -9.34, respectively. The Kb in the test filed under Cavia porcellus was 1.58 nM. In addition, the figures for the ID50 in test [2] and in test [4] were 0.18 mg/kg and above 3 mg/kg, respectively.

Regarding `CCCCS(=O)(=O)N1CCC[C@@H]2CN3CCc4ccccc4[C@@H]3C[C@@H]21`, the “Log Ki” value in test [1] is given as -5.64; in test [3], -8.9. In addition, in the test listed under Cavia porcellus, the Kb was 1.26 nM. The ID50 in test [2] turned out to be 0.036 mg/kg; in test [4] it was 0.9 mg/kg.

For `COc1ccc2c(c1)CCN1C[C@H]3CCCN(S(=O)(=O)N(C)C)[C@@H]3C[C@@H]21`, the figures for the “Log Ki” value in test [1] and in test [3] were -5.57 and -8.97, respectively. The Kb in the test listed under Cavia porcellus is 0.501 nM. Also, the values for the ID50 in test [2] and in test [4] were 0.027 mg/kg and 0.17 mg/kg, respectively.

For `CC(C)CS(=O)(=O)N1CCC[C@@H]2CN3CCc4ccccc4[C@@H]3C[C@@H]21`, the “Log Ki” value is -5.37 in test [1] and -8.77 in test [3]. Besides, in the test filed under Cavia porcellus, the Kb was 0.316 nM. Moreover, the figures for the ID50 in test [2] and in test [4] were 0.034 mg/kg and 0.85 mg/kg, respectively.

Consider `COc1ccc2c(c1)CCN1C[C@@H]3CCCN(S(C)(=O)=O)[C@@H]3C[C@H]21`, for which the “Log Ki” value in test [1] is on record as below -5; in test [3] it was -6.32. Besides, the Kb in the test filed under Cavia porcellus is 316 nM. Besides, the ID50 in test [2] and in test [4] was above 10 mg/kg throughout.

For `CCS(=O)(=O)N1CCC[C@@H]2CN3CCc4ccccc4[C@@H]3C[C@@H]21`, the “Log Ki” value in test [1] was -4.97; in test [3], -8.82. The Kb in the test filed under Cavia porcellus was 5.01 nM. Moreover, the ID50 in test [2] was determined as 0.019 mg/kg; in test [4] it was 1.1 mg/kg.

Regarding `COc1ccc2c(c1)CCN1C[C@H]3CCCN(S(C)(=O)=O)[C@H]3C[C@@H]21` [DELEQUAMINE], the “Log Ki” value in test [1] is -4.99; in test [3], -9.18. In addition, the Kb in the test listed under Cavia porcellus is 0.2 nM. In addition, the ID50 in test [2] came out at 0.013 mg/kg; in test [4], 0.21 mg/kg.
